The source made the active and inactive calls. The rule behind the calls is not given here.
Experiments:
[1] = tested on: Enterococcus faecium; experiment: Antibacterial activity against chlorguanide triazine-resistant Streptococcus faecium ATCC 8043 assessed as reduction in growth in presence of 0.002 ug/ml folic acid; assay type: functional, organism-based
Procedure, shortened: (§1)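 Folate-requiring strains grown in medium with folic acid, 0.002 µg/ml for S. faecium and 0.001 µg/ml for L. casei; P. cerevisiae given folinic acid, 0.001 µg/ml. Resistant substrains came from serial transfer in rising chlorguanide triazine, and the most resistant were used. Compounds tested up to 1000 µg/ml, or 100 µg/ml when supply was limited. Growth read as Klett turbidity; IC50 is the µM concentration giving 50% growth inhibition.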

[2] = tested on: Lacticaseibacillus casei; experiment: Antibacterial activity against sensitive Lactobacillus casei ATCC 7469 assessed as reduction in growth in presence of 0.001 ug/ml folic acid; assay type: functional, organism-based
Procedure, shortened: (§2)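 Folate-requiring strains in the medium of the earlier assay method. Folic acid was 0.002 μg/ml for S. faecium and 0.001 μg/ml for L. casei. Turbidity read on a Klett-Summerson colorimeter. IC50 is the micromolar concentration reducing growth to 50% of control. Top concentration was 1000 μg/ml, or 100 μg/ml if supply was limited.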

[3] = tested on: Lacticaseibacillus casei; experiment: Antibacterial activity against chlorguanide triazine-resistant Lactobacillus casei ATCC 7469 assessed as reduction in growth in presence of 0.001 ug/ml folic acid; assay type: functional, organism-based; procedure, shortened: as §1
[4] = tested on: Pediococcus; experiment: Antibacterial activity against sensitive Pediococcus cerevisiae ATCC 808 assessed as reduction in growth in presence of 0.001 ug/ml folinic acid; assay type: functional
Procedure, shortened: (§3)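 P. cerevisiae grown with folinic acid at 0.001 μg/ml in the earlier-described medium. Turbidity read on a Klett-Summerson colorimeter. IC50 is the micromolar concentration reducing growth to 50% of control. Top concentration was 1000 μg/ml, or 100 μg/ml when supply was limited.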

[5] = tested on: Pediococcus; experiment: Antibacterial activity against chlorguanide triazine-resistant Pediococcus cerevisiae ATCC 808 assessed as reduction in growth in presence of 0.001 ug/ml folinic acid; assay type: functional; procedure, shortened: as §1
[6] = tested on: Plasmodium berghei; experiment: Antimalarial activity against Plasmodium berghei infected in sc dosed mouse assessed as active dose required to increase of 100% in mean survival time; assay type: functional; details: read-out: MED
Procedure, shortened: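 Mice received a standard blood-induced P. berghei inoculum and were then treated with one subcutaneous dose of compound suspended in peanut oil. The minimum active dose is the lowest dose that raised mean survival time by 100%.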

[7] = tested on: Plasmodium berghei; experiment: Antimalarial activity against Plasmodium berghei infected in sc dosed mouse assessed as dose required to survivors for period of 60 days; assay type: functional
Procedure, shortened: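 Mice infected with a blood-induced P. berghei inoculum were given one subcutaneous dose in peanut oil. Survivors at 60 days counted as cured. The minimum curative dose is the lowest dose that cured any mouse.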

[8] = tested on: Enterococcus faecium; experiment: Antibacterial activity against sensitive Streptococcus faecium ATCC 8043 assessed as reduction in growth; assay type: functional, organism-based; procedure, shortened: as §1
[9] = tested on: Enterococcus faecium; experiment: Antibacterial activity against chlorguanide triazine-resistant Streptococcus faecium ATCC 8043 assessed as reduction in growth; assay type: functional, organism-based; procedure, shortened: as §1
[10] = tested on: Enterococcus faecium; experiment: Fold increase in resistance, ratio of IC50 for chlorguanide triazine-resistant Streptococcus faecium ATCC 8043 to IC50 for sensitive Streptococcus faecium ATCC 8043; assay type: functional
Procedure, shortened: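 Resistant S. faecium substrain raised by serial transfer in increasing chlorguanide triazine. IC50 (µM, 50% growth inhibition by turbidity) was found for resistant and parent strains in folic acid (0.002 µg/ml) medium. Fold increase taken as IC50 resistant / IC50 sensitive.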

[11] = tested on: Lacticaseibacillus casei; experiment: Antibacterial activity against sensitive Lactobacillus casei ATCC 7469 assessed as reduction; assay type: functional, organism-based; procedure, shortened: as §1
[12] = tested on: Lacticaseibacillus casei; experiment: Antibacterial activity against chlorguanide triazine-resistant Lactobacillus casei ATCC 7469 assessed as reduction in growth; assay type: functional, organism-based; procedure, shortened: as §1
[13] = tested on: Lacticaseibacillus casei; experiment: Fold increase in resistance, ratio of IC50 for chlorguanide triazine-resistant Lactobacillus casei ATCC 7469 to IC50 for sensitive Lactobacillus casei ATCC 7469; assay type: functional
Procedure, shortened: (§4)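 Resistant substrains were made by serial transfer in rising concentrations of cycloguanil, and the most resistant isolate of each organism was used. Both strains were assayed turbidimetrically under identical conditions. FIR = IC50 of the resistant strain divided by IC50 of the sensitive parent.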

[14] = Antibacterial activity against sensitive Pediococcus cerevisiae ATCC 808 assessed as reduction; assay type: functional; procedure, shortened: as §3
[15] = Antibacterial activity against chlorguanide triazine-resistant Pediococcus cerevisiae ATCC 808 assessed as reduction in growth; assay type: functional; procedure, shortened: as §1
[16] = tested on: Pediococcus; experiment: Fold increase in resistance, ratio of IC50 for chlorguanide triazine-resistant Pediococcus cerevisiae ATCC 808 to IC50 for sensitive Pediococcus cerevisiae ATCC 808; assay type: functional; procedure, shortened: as §4
[17] = tested on: Enterococcus faecium; experiment: Antibacterial activity against sensitive Streptococcus faecium ATCC 8043 assessed as reduction in growth in presence of 0.002 ug/ml folic acid; assay type: functional, organism-based; procedure, shortened: as §2
[18] = tested on: Escherichia coli; experiment: Antibacterial activity against sensitive Escherichia coli ATCC 10536 assessed as reduction in growth in presence of p-aminobenzoic acid; assay type: functional, organism-based
Procedure, shortened: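 Reversal test. Drug inhibition was challenged with PABA in Sahyun et al. medium plus 0.6% acid-hydrolyzed casein. Growth read as turbidity on a Klett-Summerson colorimeter. Scored as reversal or nonreversal of the drug inhibition.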

[19] = tested on: Escherichia coli; experiment: Antibacterial activity against sensitive Escherichia coli ATCC 10536 assessed as reduction in growth; assay type: functional, organism-based
Procedure, shortened: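 Growth inhibition in Sahyun et al. medium plus 0.6% acid-hydrolyzed casein. Growth read as turbidity on a Klett-Summerson photoelectric colorimeter. IC50 is the micromolar concentration giving 50% growth inhibition. Top concentration was 1000 μg/ml, or 100 μg/ml when compound was limited.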

| Compound | inhibition [1] | inhibition [2] | inhibition [3] | inhibition [4] | inhibition [5] | minimal effective dose [6] [mg/kg] | MCD [7] [mg/kg] | IC50 [8] [µM] | IC50 [9] [µM] | Ratio IC50 [10] | IC50 [11] [µM] | IC50 [12] [µM] | Ratio IC50 [13] | IC50 [14] [µM] | IC50 [15] [µM] | Ratio IC50 [16] | inhibition [17] | inhibition [18] | IC50 [19] [µM] |
| --- | --- | --- | --- | --- | --- | --- | --- | --- | --- | --- | --- | --- | --- | --- | --- | --- | --- | --- | --- |
| CN1CCCCC1CNc1nc(-c2ccc(Cl)c(Cl)c2)nc(C(Cl)(Cl)Cl)n1 (stereo not drawn) | Active | Active | Active | Active | Active | 160 | 320 | 132 | 128 | 0.97 | 3 | 3.2 | 1.1 | 4.9 | 3.8 | 1 | Active | – | – |
| Nc1nc(N)c2c(ccc3cc(Br)ccc32)n1 | inactive | inactive | inactive | inactive | – | 640 | >640 | 0.006 | 0.7 | 117 | 1 | 0.06 | 0.06 | 0.04 | 0.3 | 7.5 | inactive | Active | 4.8 |
| Clc1ccc(Nc2nc(NCCCN3CCCC3)c3ccccc3n2)cc1Cl | – | Active | – | Active | Active | – | – | 32 | 22 | 0.7 | 10 | 5.7 | 0.6 | 3.5 | 7.9 | 2 | Active | Active | 10 |
| CCc1ccc(N2C(N)=NC(N)=NC2(C)C)cc1 | – | inactive | inactive | inactive | – | 320 | >640 | 0.036 | > 350 | >9700 | 27.3 | 291 | 11 | 42.6 | > 355 | >8 | inactive | Active | 1900 |
| O=C(NO)c1ccc(C(=O)NO)cc1 | Active | Active | Active | – | – | 320 | 640 | 1700 | > 5000 | 3 | 2600 | 3000 | 1 | > 5000 | – | – | Active | – | > 5000 |
| C=C[C@H]1CN2CC[C@H]1C[C@H]2[C@H](O)c1ccnc2ccc(OC)cc12 [QUININE] | – | Active | – | Active | Active | 640 | >640 | > 2500 | > 2500 | – | 980 | 1200 | 1 | 780 | 850 | 1 | – | – | 1300 |
| C/C(=C\C(=N\NC(=N)N)c1ccccc1)c1ccccc1 | – | Active | Active | Active | Active | 160 | >640 | 11 | 60 | 6 | 48 | 41 | 1 | 25 | 13 | 0.5 | inactive | Active | 51 |
| Nc1nc(=O)c2c([nH]1)NCC(CCNc1ccc(C(=O)[O-])cc1)N2.[Na+] (stereo not drawn) | inactive | inactive | inactive | – | – | > 640 | >640 | 0.009 | 7.2 | 800 | 6 | 0.2 | 0.03 | > 2900 | – | – | inactive | – | – |
| Cc1nc(C)c(Cl)c(O)c1Cl [CLOPIDOL] | Active | Active | – | Active | Active | 160 | >640 | 3700 | 2200 | 0.6 | 1700 | 885 | 0.52 | 833 | 1000 | 1 | Active | – | > 5200 |

— ChEMBL document CHEMBL3272032, “Antifolate studies. Activities of 40 potential antimalarial compounds against sensitive and chlorguanide triazine resistant strains of folate-requiring bacteria and Escherichia coli” (J Med Chem, 1977)
